Screening results: PubChem, Johns Hopkins Ion Channel Center
KCNQ1 act – human KCNQ1 channel potentiation or activation | P51787 | CHO-K1 KCNQ1, thallium flux FluxOR fluorescence; active compounds read high | B-score at 10 µM | hit rate 0.35% among 310,000 | AID 2648;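 active means fluorescence ratio B-score, a plate-corrected score, at least three library SD, with initial intensity B-score within 5 SD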
Target sequence (P51787 whole entry, looked up): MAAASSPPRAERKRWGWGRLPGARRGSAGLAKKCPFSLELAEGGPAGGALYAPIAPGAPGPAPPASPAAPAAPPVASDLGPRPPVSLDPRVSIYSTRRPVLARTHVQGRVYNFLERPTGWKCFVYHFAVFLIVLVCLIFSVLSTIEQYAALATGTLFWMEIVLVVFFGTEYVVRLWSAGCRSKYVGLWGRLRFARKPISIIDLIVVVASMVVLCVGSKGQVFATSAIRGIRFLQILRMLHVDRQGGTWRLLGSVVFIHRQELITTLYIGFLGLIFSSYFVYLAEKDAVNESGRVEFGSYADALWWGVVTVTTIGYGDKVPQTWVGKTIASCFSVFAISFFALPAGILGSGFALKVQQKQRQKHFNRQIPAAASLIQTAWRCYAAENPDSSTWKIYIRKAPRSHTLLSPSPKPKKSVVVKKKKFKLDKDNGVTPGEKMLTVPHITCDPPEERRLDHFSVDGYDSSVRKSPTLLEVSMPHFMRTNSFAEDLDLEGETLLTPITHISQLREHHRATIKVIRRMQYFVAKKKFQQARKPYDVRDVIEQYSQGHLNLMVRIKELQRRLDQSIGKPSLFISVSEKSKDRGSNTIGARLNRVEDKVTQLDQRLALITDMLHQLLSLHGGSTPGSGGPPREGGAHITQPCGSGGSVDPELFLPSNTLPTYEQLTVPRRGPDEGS
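Doses: Single concentration per compound, DMSO matched to controls | Test system: KCNQ1-transfected CHO-K1 cells | Timing: 90 min dye loading and 20 min compound exposure, both at room temperature | Measured by: Kinetic FluxOR thallium fluorescence, 10-s 1-Hz baseline, 110-s post-stimulus read | Medium: Assay buffer with matched DMSO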
KCNK3 block – human KCNK3 channel inhibition, primary screen; AID 602410; hit rate 0.84% among 340,000; CHO-KCNK3 thallium flux, FluxOR fluorescence; active compounds read low; O14649; B-score at 10 µM;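 active means B-score under library mean minus 4 SD, starting fluorescence ratio at most library mean plus 5 SD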;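 further: more negative B-score means stronger inhibition of thallium flux through KCNK3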
hERG rescue – shields human hERG channel from block by proarrhythmic agents. Q12809. CHO-hERG, FluxOR thallium flux, dofetilide IC70 present. activation (rescue from dofetilide block), less the hit threshold, % at 10 µM. hit rate 0.51% among 310,000. AID 1511;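 active means activation above the mean of controls blocked by dofetilide plus 5 SD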;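 further: thallium influx through hERG after potassium depolarization seen as dye fluorescence rise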
KCNK9 block – human KCNK9 channel inhibition. B-score at 10 µM. HEK293 KCNK9, FluxOR thallium flux fluorescence; active compounds read low. hit rate 1.2% among 310,000;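 active means ratio B-score over 3 SD below the library mean, with starting fluorescence within 5 SD of its mean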;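 further: negative B-score means less thallium flux so channel inhibition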
KCNQ1 block – human KCNQ1 channel inhibition. P51787. CHO-K1 KCNQ1, FluxOR thallium flux fluorescence; active compounds read high. B-score at 10 µM. hit rate 1.3% among 310,000. AID 2642;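 active means compounds whose thallium flux B-score, printed positive for inhibition, exceeds three library SD while starting fluorescence stays within three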;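 further: channel opened by potassium depolarization with thallium stimulus after 20 min compound exposure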
* hit, by the source's call; i = inactive; . = no result shown. The list is not random: actives were taken first. Their share in the collection is about 3.1%.

SMILES | KCNQ1 act | KCNK3 block | hERG rescue | KCNK9 block | KCNQ1 block
Cc1nnc(SCC(=O)Nc2ccc(S(=O)(=O)N3CCCC3)cc2)n1N | i | i | 36* | i | i
Cc1ccccc1OCC(=O)Nc1c2c(nn1C(C)(C)C)CS(=O)(=O)C2 | i | i | -5 | i | i
CC(C)NS(=O)(=O)c1ccc(NC(=O)C(C)Oc2ccc(C(=O)c3ccccc3)cc2)cc1 (stereo unspecified) | 12* | i | -4 | i | i
Cc1sc2nc(C(C)C)nc(SCC(=O)NCc3ccco3)c2c1C | 12* | i | 8.7* | i | i
c1ccc(-c2csc(N3CCN(c4ccccn4)CC3)n2)cc1 | i | i | -1 | -6.7* | i
Cc1ccc(NC(=O)CN2CCc3cc4c(cc3C2C)OCCCO4)cc1 (stereo unspecified) | i | i | -12 | i | i
CCN(N=O)c1ccc(C=C2C=Cc3ccccc32)cc1 | . | i | . | . | .
Cc1ccc(-c2ccc(/C=N/NC(=O)c3ccccc3O)o2)cc1 | 8* | . | -8 | i | i
CCOc1ccc(C(=O)Nc2cc(C)on2)cc1OCC | i | i | 4.9* | i | i
CSc1nc(SCC(=O)O)c2sc3nc(-c4ccccc4)c4c(c3c2n1)CCC4 | 10* | i | -13 | i | i
CC(CC(=O)Nc1ccc(Cl)c([N+](=O)[O-])c1)c1ccccc1 (stereo unspecified) | i | i | -16 | i | 10*
Cc1ccccc1-n1c2nc(=O)n(C)c(=O)c-2cc2ccccc21 | i | i | -1 | i | 7*
Cc1ccc(/C=N/NC(=O)c2nnn(-c3nonc3N)c2CNc2ccccc2)cc1 | i | i | -5 | i | i
COc1ccccc1NC(=O)CN1C(=O)COc2ccc(S(=O)(=O)N3CCCCCC3)cc21 | i | i | -10 | i | i
Oc1ccccc1C1Nc2cccc3cccc(c23)N1 | i | i | -6 | i | i
Cc1ccc(S(=O)(=O)N(C)CC(=O)OCC(=O)NCCN2C(=O)CSC2=O)cc1 | . | i | . | . | .
O=C(CNc1cccc(S(=O)(=O)N2CCCC2)c1)Nc1cccc(F)c1 | i | i | -12 | i | i
O=C(/C=C/c1ccccc1Cl)N(Cc1cccs1)C1CCS(=O)(=O)C1 (stereo unspecified) | i | i | -6 | -7.5* | i
CCCn1nnc(NC(=O)C(c2ccccc2)c2ccccc2)n1 | i | i | 6.6* | i | i
CCc1nnc(NC(=O)c2ccncc2)s1 | i | i | -5 | i | i
COc1ccc(OC)c(Nc2nc(-c3sc(NC(=O)c4ccccc4)nc3C)cs2)c1 | i | . | -21 | -8.2* | i
CCN(C(=O)COC(=O)c1ccccc1SCC(=O)N1CCCC1)C1CCS(=O)(=O)C1 (stereo unspecified) | i | i | -16 | i | i
CCN1c2ccccc2-c2nc3ccccc3n2C1c1ccccn1 (stereo unspecified) | i | -10* | -9 | i | i
COC(=O)Cn1cc(S(=O)(=O)NCc2ccc(C)cc2)c2cc([N+](=O)[O-])ccc21 | i | i | -7 | i | i
CNC(=O)N(O)C1N(/N=C/c2ccc(N(C)C)cc2)C(=S)SC1(C)C (stereo unspecified) | i | i | -13 | i | i
SMILES | KCNQ1 act | KCNK3 block | hERG rescue | KCNK9 block | KCNQ1 block
COc1cccc(NC(=O)C(Cc2ccccc2)n2cccc2)c1 (stereo unspecified) | i | i | -14 | i | i
FC(F)(F)c1cccc(NC(=S)NNC(=S)NCc2ccccc2)c1 | i | i | -15 | i | 7*
Cc1ccc2[nH]c(CCN(C)C)c(CN3CCOCC3)c2c1 | . | i | . | . | .
Cc1cccc(OCc2cc(-c3ccccc3)no2)c1C | i | i | -9 | i | i
O=P(CCCCCCCCCP(=O)(c1ccccc1)c1ccccc1)(c1ccccc1)c1ccccc1 | i | i | -30 | -7.2* | i
COc1cccc(NC(=O)CCC(=O)N2CC(C)Oc3ccc(C)cc32)c1 (stereo unspecified) | i | i | -12 | i | i
COc1ccc(C(=O)NC(=S)NC(C)c2ccccc2)cc1 (stereo unspecified) | i | i | -12 | i | i
O=C(CC1SC(N2CCCC2)=NC1=O)Nc1ccc(C(=O)NCc2ccc(F)cc2)cc1 (stereo unspecified) | . | i | . | . | .
COc1cccc(-c2cc(C(F)(F)F)nc(N3CCC(C)CC3)n2)c1 | i | i | 5.1* | i | i
N=C1/C(=C/c2cccs2)C(=O)N=C2SN=C(SCc3ccccc3)N12 | i | i | -10 | i | i
COc1cc(/C=C/CNC[C@H]2O[C@@H](n3ccc(=O)[nH]c3=O)[C@H](O)[C@@H]2O)ccc1O | . | i | . | . | .
CCc1ccc(C(=O)CSC2=C(C#N)C(c3ccco3)C(C(C)=O)=C(C)N2)cc1 (stereo unspecified) | i | . | -10 | -11* | i
CCn1c(=S)[nH]c2sc3c(c2c1=O)CCCC3 | 35* | i | 16* | i | i
CCOC(=O)c1c(C)[nH]c(C(=O)CN(C)CC(=O)Nc2ccccc2C(F)(F)F)c1C | . | -8.8* | . | . | .
CN(CC(O)COc1ccc(OCC(O)CN(C)C2CCCCC2)cc1)C1CCCCC1 (stereo unspecified) | i | i | -1 | i | i
O=C(COC(=O)c1cnccn1)Nc1ncc(C(F)(F)F)cc1Cl | . | i | . | . | .
C=CCn1c(=NC(=O)C2COc3ccccc3O2)sc2cccc(OC)c21 (stereo unspecified) | i | i | -13 | -7.4* | i
O=C(CSc1nc2ccccc2o1)NCCOc1ccccc1 | i | i | -12 | i | i
CCCCCCc1cc2cc(C(N)=O)c(=N)oc2cc1O | i | . | -59 | i | 29*
Cc1c(C(=O)NCCC2=CCCCC2)oc2ccc(S(=O)(=O)N3CCC4(CC3)OCCO4)cc12 | i | -9.1* | -21 | i | i
Fc1ccc(-n2cc(-c3ccccc3)c3c(=S)nc[nH]c32)cc1 | 10* | i | 1 | i | i
Brc1ccc2c(c1)OCCOCCOc1cc(Br)ccc1OCCOCCOCCO2 | i | i | -22 | -7.7* | 6*
Cc1c(/C=N/NC(=O)c2cccs2)c2ccccc2n1Cc1ccccc1Cl | i | -9.3* | -8 | -7.7* | i
CC(NC(=S)Nc1ccc([N+](=O)[O-])cc1)c1ccncc1 (stereo unspecified) | i | i | 0 | i | 7*
CN(CC(=O)Nc1ccc(F)cc1)C(=O)Cn1cnc2ccc(Cl)cc2c1=O | . | i | . | . | .
CCn1c(Cc2ccccc2)nnc1SCc1cccc(C(=O)O)c1 | i | i | -7 | i | i
